{"data": "Results of several laboratories", "KIT L576P": "Mast/stem cell growth factor receptor Kit (KIT, Homo sapiens, UniProt P10721, L576P)", "KIT": "Mast/stem cell growth factor receptor Kit (KIT, Homo sapiens, UniProt P10721)", "note": "Each line is one published result; the experiments were not run side by side."}
{"SMILES": "Cc1ccc(NC(=O)c2ccnc(C(F)(F)F)c2)cc1-c1cc(OCCO)nc(N2CCOCC2)c1", "target": "Mast/stem cell growth factor receptor Kit (KIT, Homo sapiens, UniProt P10721, V559D/V654A)", "assay": "binding", "conditions": "1 µM", "endpoint": "remaining binding", "value": "91%"}
{"SMILES": "COc1ccc2oc(-c3ccc4nc(N)oc4c3)c/c(=N\\c3ccccc3NC(=O)CCN)c2c1", "target": "Mast/stem cell growth factor receptor Kit (KIT, Homo sapiens, UniProt P10721, V654A)", "assay": "cell-free assay", "conditions": "1 µM", "endpoint": "remaining signal", "value": "102%"}
{"SMILES": "CC#CC(=O)N1CCC[C@H]1c1nc(-c2ccc(C(=O)Nc3ccccn3)cc2)c2c(N)nccn12", "target": "KIT L576P", "assay": "enzyme activity, inhibitor", "conditions": "1 µM", "endpoint": "inhibition", "value": "13%"}
{"SMILES": "C1=C/COCc2cc(ccc2OCCN2CCCC2)Nc2nccc(n2)-c2cccc(c2)COC/1", "target": "Mast/stem cell growth factor receptor Kit (KIT, Homo sapiens, UniProt P10721, V559D)", "assay": "binding", "conditions": "0.1 µM", "endpoint": "remaining binding", "value": "3.7%"}
{"SMILES": "C=CC(=O)N1CCC([C@@H]2CCNc3c(C(N)=O)c(-c4ccc(Oc5ccccc5)cc4)nn32)CC1", "target": "KIT", "assay": "enzyme activity, inhibitor", "conditions": "1 µM", "endpoint": "inhibition", "value": "17%"}
{"SMILES": "CN1CCN(C(=O)c2ccc(NC(=O)Nc3ccc(N(C)c4ccnc(Nc5ccc(CS(C)(=O)=O)cc5)n4)cc3)cc2)CC1", "target": "Mast/stem cell growth factor receptor Kit (KIT, Homo sapiens, UniProt P10721, D816V)", "assay": "binding", "conditions": "1 µM", "endpoint": "remaining binding", "value": "23%"}
{"SMILES": "CO[C@@H]1[C@H](N(C)C(=O)c2ccccc2)C[C@H]2O[C@]1(C)n1c3ccccc3c3c4c(c5c6ccccc6n2c5c31)C(=O)NC4", "target": "Mast/stem cell growth factor receptor Kit (KIT, Homo sapiens, UniProt P10721, D816H)", "assay": "enzyme activity, inhibitor", "conditions": "1 µM", "endpoint": "inhibition", "value": "98%"}
{"SMILES": "COc1ccc2[nH]c3c4[nH]c5ccc(OC)cc5c4c4c(c3c2c1)C(=O)NC4=O", "target": "Mast/stem cell growth factor receptor Kit (KIT, Homo sapiens, UniProt P10721, T670I/V559D)", "assay": "binding", "conditions": "1 µM", "endpoint": "remaining binding", "value": "49%"}
{"SMILES": "C#Cc1cnc(Nc2ccnc(CO)c2)nc1Nc1ccccc1S(C)(=O)=NC#N (stereo not drawn)", "target": "KIT", "assay": "cell-free assay", "conditions": "1 µM", "endpoint": "remaining signal", "value": "73%"}
{"SMILES": "C[C@H]1CC[C@H](n2c3cnccc3c3cnc(Nc4ccc5c(n4)CCN(C(=O)CO)C5)nc32)CC1", "target": "Mast/stem cell growth factor receptor Kit (KIT, Homo sapiens, UniProt P10721, A829P)", "assay": "cell-free assay", "conditions": "1 µM", "endpoint": "remaining signal", "value": "36%"}
{"SMILES": "N#Cc1ccc(NC(=O)Nc2ccccc2)cc1", "target": "KIT", "assay": "cell-free assay, competition with immobilised ligand", "conditions": "25 µM", "endpoint": "remaining binding", "value": "49%"}
{"SMILES": "CCCCC(=O)Nc1ccc(-c2ccc3ncn(CCC)c(=O)c3c2)cn1", "target": "KIT L576P", "assay": "binding, competition with immobilised ligand", "conditions": "0.5 µM", "endpoint": "remaining binding", "value": "87%"}
